Published values collected from several papers.
Each line is one published result; the experiments were not run side by side.
Organism: Acinetobacter baumannii
Effect on: microbial growth

SMILES	technique	strain	time	setting	MIC
NC[C@@H]1O[C@H](O[C@H]2[C@@H](O)[C@H](O[C@@H]3[C@@H](O)[C@H](N)C[C@H](N)[C@H]3O[C@H]3O[C@H](CO)[C@@H](O)[C@H](O)[C@H]3N)O[C@@H]2CO)[C@H](N)[C@@H](O)[C@@H]1O					2 to 4 µg/mL
O=C(Cc1cc(O)c(O)c(O)c1)NCCCCCCCC[P+](c1ccccc1)(c1ccccc1)c1ccccc1.[Br-]	broth dilution	ATCC19606	18 h		> 32 µg/mL
CN(C)CCCNc1nc(Cl)c2c(c1O)C(=O)C1=C(O)[C@]3(O)C(=O)C(C(N)=O)=C(O)[C@@H](N(C)C)[C@@H]3C[C@@H]1C2.Cl	broth dilution	ATCC19606			> 32 µg/mL
CC1(C)S[C@@H]2[C@H](NC(=O)C(C(=O)O)c3ccccc3)C(=O)N2[C@H]1C(=O)O (stereo partly shown)	broth dilution			clinical isolate	> 200 µM
O=C(O)c1ccc(-n2cc(/C=N/Nc3ccc(Br)cc3)c(-c3cccc(F)c3)n2)cc1		ATCCBAA1605			6.25 µg/mL
CN(C)Cc1ccc2c(N(C)C)c3c(c(O)c2c1)C(=O)C1=C(O)[C@]2(O)C(=O)C(C(N)=O)=C(O)[C@@H](N(C)C)[C@@H]2C[C@@H]1C3	broth dilution	ATCC19606			1 µg/mL
CCCCCCC/C=C/C(=O)N1C(=O)/C(=C(/C)O)C(=O)C1CCC(=O)O (stereo not shown)		ATCC19606			> 200 µg/mL
N=C(N)c1ccc(OCc2ccccc2COc2ccc(C(=N)N)cc2)cc1	broth dilution	ATCC17978			> 200 µg/mL
CCn1cc(C(=O)O)c(=O)c2cc(F)c(N3CCNCC3)cc21	broth dilution	BAA747			16 µM
CCCCCCC/C=C/C(=O)N1C(=O)/C(=C(/C)O)C(=O)C1Cc1ccc(O)cc1 (stereo not shown)		ATCC19606			> 200 µg/mL
O=C(Nc1ccc([N+](=O)[O-])cc1F)c1ccccc1O	broth dilution	BAA1605			> 64 µg/mL
CN(C)c1ccc(O)c2c1C[C@H]1C[C@H]3[C@H](N(C)C)C(O)=C(C(N)=O)C(=O)[C@@]3(O)C(O)=C1C2=O	broth dilution	ATCC19606			0.063 µg/mL
CC(C)(O/N=C(\C(=O)N[C@@H]1C(=O)N2C(C(=O)[O-])=C(C[N+]3(CCNC(=O)c4ccc(O)c(O)c4Cl)CCCC3)CS[C@H]12)c1csc(N)n1)C(=O)O		DSM30007			0.2 µM
CN(C)CC(C)(C)CNc1nc(F)c2c(c1O)C(=O)C1=C(O)[C@]3(O)C(=O)C(C(N)=O)=C(O)[C@@H](N(C)C)[C@@H]3C[C@@H]1C2.Cl	broth dilution	ATCC19606			4 µg/mL
O=C(O)c1ccc(-n2cc(/C=N/Nc3ccccc3F)c(-c3ccc4ccccc4c3)n2)cc1		ATCCBAA1605			25 µg/mL
O=C(CCc1cc(O)c(O)c(O)c1)NCCCCCCCC[P+](c1ccccc1)(c1ccccc1)c1ccccc1.[Br-]	broth dilution	ATCC19606	18 h		> 32 µg/mL
CC(C)(O/N=C(\C(=O)N[C@@H]1C(=O)N2C(C(=O)[O-])=C(C[n+]3ccccc3)CS[C@H]12)c1csc(N)n1)C(=O)O	broth dilution	ATCC19606			4 µg/mL
O=C(CCCCCCCCCC[P+](c1ccccc1)(c1ccccc1)c1ccccc1)Nc1ccc(O)c(O)c1.[Br-]	broth dilution	ATCC19606	18 h		> 32 µg/mL
CC(C)Oc1c(NC(=O)c2ccc(NC(=O)[C@H](CC(N)=O)NC(=O)c3ccc(NC(=O)c4ccc(C#N)s4)cc3)cc2)ccc(C(=O)Nc2ccc(C(=O)O)cc2)c1O		DSM30008			0.125 µg/mL
CN(C)c1nc(NC(=O)CNC(C)(C)C)c(O)c2c1C[C@H]1C[C@H]3[C@H](N(C)C)C(O)=C(C(N)=O)C(=O)[C@@]3(O)C(O)=C1C2=O.Cl	broth dilution	ATCC19606			> 32 µg/mL

SMILES	technique	strain	time	setting	MIC
N=C(N)c1ccc(OCCCCCOc2ccc(C(=N)N)cc2)cc1	broth dilution	ATCC17978			> 200 µg/mL
O=C(O)c1ccc(-n2cc(/C=N/Nc3cccc(Cl)c3)c(-c3cccc(F)c3)n2)cc1		ATCCBAA1605			6.25 µg/mL
CC(NCCCNC(=O)c1ccc(Cl)s1)c1cc2cc(Br)ccc2[nH]1 (stereo not shown)	broth dilution	ATCC19606			32 µg/mL
N=C(N)c1ccc(OCCC(CCOc2ccc(C(=N)N)cc2)c2ccccc2)cc1 (stereo not shown)	broth dilution	ATCC17978			> 200 µg/mL
C[C@@H](O)[C@H]1C(=O)N2C(C(=O)O)=C(S[C@@H]3CN[C@H](C(=O)N(C)C)C3)[C@H](C)[C@H]12	broth dilution	ATCC19606			0.5 µg/mL
CN(C)[C@@H]1C(O)=C(C(N)=O)C(=O)[C@@]2(O)C(O)=C3C(=O)c4c(cc5ccc(CN(C)S(C)(=O)=O)cc5c4O)C[C@H]3C[C@@H]12	broth dilution	ATCC19606			32 µg/mL
CCCCCCC/C=C/C(=O)N1CC(=O)/C(=C(\C)O)C1=O		ATCC19606			100 µg/mL
O=C(Cc1ccc(O)c(O)c1)NCCCCCCCC[P+](c1ccccc1)(c1ccccc1)c1ccccc1.[Br-]	broth dilution	ATCC19606	18 h		> 32 µg/mL
C[C@@H](O)[C@H]1C(=O)N2C(C(=O)O)=C(S[C@@H]3CN[C@H](C(=O)N(C)C)C3)[C@H](C)[C@H]12	broth dilution	KCCM40203	16 h		2 µM
Cc1nc(Cl)c2c(c1O)C(=O)C1=C(O)[C@]3(O)C(=O)C(C(N)=O)=C(O)[C@@H](N(C)C)[C@@H]3C[C@@H]1C2.Cl	broth dilution	ATCC19606			4 µg/mL
O=C(N[C@H](CO)[C@H](O)c1ccc([N+](=O)[O-])cc1)C(Cl)Cl		ATCC19606			250 µg/mL
C[C@@H](O)[C@H]1C(=O)N2C(C(=O)O)=C(S[C@@H]3CN[C@H](C(=O)N(C)C)C3)[C@H](C)[C@H]12				clinical isolate	128 µg/mL
CN(C)[C@@H]1C(O)=C(C(N)=O)C(=O)[C@@]2(O)C(O)=C3C(=O)c4c(O)cncc4C[C@H]3C[C@@H]12.Cl.Cl	broth dilution	ATCC19606			2 µg/mL
CCCCCCC/C=C/C(=O)N1C(=O)/C(=C(/C)O)C(=O)C1CO (stereo not shown)		ATCC19606			> 200 µg/mL
NC1CCCCc2c1[nH]c1ccc(Br)cc21 (stereo not shown)	broth dilution	ATCC19606			16 µg/mL
O=C(O)c1ccc(-n2cc(/C=N/Nc3ccc(Cl)cc3)c(-c3ccc4ccccc4c3)n2)cc1		ATCCBAA1605			12.5 µg/mL
CN(C)[C@@H]1C(O)=C(C(N)=O)C(=O)[C@@]2(O)C(O)=C3C(=O)c4c(cc5ccc(-c6cccnc6)cc5c4O)C[C@H]3C[C@@H]12	broth dilution	ATCC19606			32 µg/mL
CCCCCCC/C=C/C(=O)N1C(=O)/C(=C(/C)O)C(=O)C1Cc1ccc(OC(C)(C)C)cc1 (stereo not shown)		ATCC19606			> 200 µg/mL
CN(C)c1ccc(-c2ccc3cc4c(c(O)c3c2)C(=O)C2=C(O)[C@]3(O)C(=O)C(C(N)=O)=C(O)[C@@H](N(C)C)[C@@H]3C[C@@H]2C4)cc1	broth dilution	ATCC19606			32 µg/mL
O=C(Nc1ccc2c(c1)OC(F)(F)O2)Nc1ccc(Cl)c(C(F)(F)F)c1		DSM30007			> 100 µM
